The text below walks through data of ChEMBL document CHEMBL1649494, “Hypersusceptibility to azole antifungals in a clinical isolate of Candida glabrata with reduced aerobic growth” (2009).

Assay type in all cases: functional
Assay [1] has as its system Nakaseomyces glabratus. In words: Antifungal activity against Candida glabrata isolate 22853 by Etest method. In short, it runs like this: (§1)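 MIC by Etest strips on Casitone agar plates (pH 7.2, chloramphenicol-supplemented), run per manufacturer's recommendations; isolates maintained on YEPD agar by regular passage.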
In assay [2] the test system is Nakaseomyces glabratus. In words: Antifungal activity against Candida glabrata isolate 22853 at 10 ug after 48 hrs by disk diffusion method. Conditions: isolate 22853, 48 h, read-out: DIZ. For orientation: Agar diffusion results depend on both activity and mobility in agar.
Assay [3] deals with Nakaseomyces glabratus. In words: Antifungal activity against Candida glabrata isolate 21231 by Etest method. In short, it runs like this: as §1
Assay [4] relates to Nakaseomyces glabratus. In words: Antifungal activity against Candida glabrata isolate 22852 at 10 ug after 48 hrs by disk diffusion method. Conditions: isolate 22852, 48 h, read-out: DIZ.
Assay [5] concerns Nakaseomyces glabratus. In words: Antifungal activity against Candida glabrata isolate 21231 at 10 ug after 48 hrs by disk diffusion method. Conditions: isolate 21231, 48 h, read-out: DIZ.
Assay [6] concerns Nakaseomyces glabratus. In words: Antifungal activity against Candida glabrata isolate 22852 by Etest method. Summed up: as §1
Assay [7] relates to Nakaseomyces glabratus. In words: Antifungal activity against Candida glabrata isolate 22853 at 15 ug after 48 hrs by disk diffusion method. To be noted: isolate 22853, 48 h, read-out: DIZ.
The subject of assay [8] is Nakaseomyces glabratus. In words: Antifungal activity against Candida glabrata isolate 21231 at 15 ug after 48 hrs by disk diffusion method. To be noted: isolate 21231, 48 h, read-out: DIZ.
Assay [9] deals with Nakaseomyces glabratus. In words: Antifungal activity against Candida glabrata isolate 22852 at 15 ug after 48 hrs by disk diffusion method. To be noted: isolate 22852, 48 h, read-out: DIZ.

Converted amounts (≈) assume the structure as drawn.

For `C[C@@H]1[C@H](O)[C@@H](C)/C=C/C=C/C=C/C=C/C=C/C=C/C=C/[C@H](O[C@@H]2O[C@H](C)[C@@H](O)[C@H](N)[C@@H]2O)C[C@@H]2O[C@](O)(C[C@@H](O)C[C@@H](O)[C@H](O)CC[C@@H](O)C[C@@H](O)CC(=O)O[C@H]1C)C[C@H](O)[C@H]2C(=O)O` [AMPHOTERICIN B], the MIC (usually the smallest concentration in the dilution series that meets the test's criterion for growth inhibition) in the assay with Nakaseomyces glabratus [1] came out at 0.047 µg/mL (≈ 0.0509 µM); with Nakaseomyces glabratus [3], 0.047 µg/mL (≈ 0.0509 µM); against Nakaseomyces glabratus [6] it was 0.032 µg/mL (≈ 0.0346 µM). Besides, the zone of inhibition at 10 µg/disc in the assay on Nakaseomyces glabratus [2] was found to be 31 mm; in the assay on Nakaseomyces glabratus [4] it was 40 mm; in the assay on Nakaseomyces glabratus [5], 27 mm.

As for `Clc1ccccc1C(c1ccccc1)(c1ccccc1)n1ccnc1` [CLOTRIMAZOLE], the zone of inhibition at 10 µg/disc in the assay on Nakaseomyces glabratus [2] amounted to 12 mm; with Nakaseomyces glabratus [4], 50 mm; in the assay on Nakaseomyces glabratus [5], 25 mm.

`Clc1ccc(COC(Cn2ccnc2)c2ccc(Cl)cc2Cl)cc1` (configuration not stated) [ECONAZOLE]: the results for the zone of inhibition at 10 µg/disc with Nakaseomyces glabratus [2], with Nakaseomyces glabratus [4] and in the assay with Nakaseomyces glabratus [5] were 13 mm, 50 mm and 25 mm, respectively.

Regarding `OC(Cn1cncn1)(Cn1cncn1)c1ccc(F)cc1F` [FLUCONAZOLE], the MIC was over 256 µg/mL in the assay on Nakaseomyces glabratus [1], 6 µg/mL (≈ 19.6 µM) against Nakaseomyces glabratus [3] and 0.94 µg/mL (≈ 3.07 µM) in the assay with Nakaseomyces glabratus [6]. Besides, the zone of inhibition at 15 µg/disc was determined as 0 mm with Nakaseomyces glabratus [7], 21 mm with Nakaseomyces glabratus [8] and 50 mm in the assay with Nakaseomyces glabratus [9].

Consider `CC(=O)N1CCN(c2ccc(OCC3COC(Cn4ccnc4)(c4ccc(Cl)cc4Cl)O3)cc2)CC1` (configuration not stated) [KETOCONAZOLE], for which the zone of inhibition at 10 µg/disc was found to be 16 mm in the assay with Nakaseomyces glabratus [2], 50 mm with Nakaseomyces glabratus [4] and 33 mm in the assay on Nakaseomyces glabratus [5].

For `Clc1ccc(COC(Cn2ccnc2)c2ccc(Cl)cc2Cl)c(Cl)c1` (configuration not stated) [MICONAZOLE], the figures for the zone of inhibition at 10 µg/disc with Nakaseomyces glabratus [2], in the assay on Nakaseomyces glabratus [4] and with Nakaseomyces glabratus [5] were 0 mm, 35 mm and 21 mm, respectively.

`C[C@@H](c1ncncc1F)[C@](O)(Cn1cncn1)c1ccc(F)cc1F` [VORICONAZOLE]: the minimum inhibitory concentration (MIC) in the assay with Nakaseomyces glabratus [1] came out at 4 µg/mL (≈ 11.5 µM); against Nakaseomyces glabratus [3], 0.047 µg/mL (≈ 0.135 µM); against Nakaseomyces glabratus [6], 0.003 µg/mL (≈ 0.00859 µM).
